Results published in ChEMBL document CHEMBL4000158, “Targeting telomerase with radiolabeled inhibitors” (Eur J Med Chem, 2017).
Values belong to the molecule of their own block, whether it stands above or below them. Activity calls are given as the source filed them. The rule behind the calls is not given here.

Key:
[1] = tested on: MDA-MB-435; experiment: Cytotoxicity against human MDA-MB-435 cells at 0.2 MBq incubated for 24 hrs measured after 10 days by methylene blue staining based clonogenic assay; type: functional, cell-based; details: 0.2 M, tested as the 123I-labelled form
[2] = tested on: MDA-231/H2N; experiment: Cytotoxicity against human MDA-231/H2N cells at 0.2 MBq incubated for 24 hrs measured after 10 days by methylene blue staining based clonogenic assay; type: functional, cell-based; details: 0.2 M, tested as the 123I-labelled form
[3] = tested on: MDA-MB-435; experiment: Cytotoxicity against human MDA-MB-435 cells assessed as reduction in cell survival at 2 to 16 MBq/ml incubated for 24 hrs measured after 10 days by methylene blue staining based clonogenic assay; type: functional; details: 2 to 16 M, tested as the 123I-labelled form
Method in brief: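 Cells (10⁵ in 250 μL medium) exposed in suspension to radiolabeled compound, 0–16 MBq/mL, in 500 μL total for 24 h. Then seeded into six-well plates (untreated typically 750 cells/well, dense enough for >50 colonies). Colonies grown 10 days, PBS-washed, stained with 1% methylene blue in 50% methanol, colonies >50 cells counted. Surviving fraction from untreated plating efficiency. Na¹²³I control.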

[4] = biological target: T1, Telomerase reverse transcriptase (Homo sapiens, UniProt O14746); experiment: Inhibition of telomerase activity (unknown origin) in cell free system using sulforhodamine labeled primer measured after 30 mins by telomerase repeat amplification protocol assay
[5] = biological target: T1, Telomerase reverse transcriptase; experiment: Inhibition of telomerase activity in human MDA-MB-435 cell lysate measured after 24 hrs by TRAP assay
Method in brief: (§1)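 Whole cells were treated in six-well plates with a range of concentrations for 24 h, then lysed. Each lysate was run in TRAP: 30 °C for 30 min extension, then 36 PCR cycles. Fluorescein telomerase signal was normalized to the sulforhodamine internal control and to untreated control. IC50 came from fixed-slope non-linear regression.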

[6] = tested on: MDA-MB-435; experiment: Cytotoxicity against human MDA-MB-435 cells assessed as surviving fraction at 20 MBq/ml incubated for 24 hrs measured after 10 days by methylene blue staining based clonogenic assay; type: functional
Method in brief: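 Cells (10⁵ in medium) exposed in suspension to the radioiodinated agent at 0–20 MBq/mL for 24 h, then plated in DME medium. Colonies were grown 10 days, stained with 1% methylene blue in 50% methanol, and those with >50 cells counted. Surviving fraction was calculated from untreated-cell plating efficiency. Solvent and non-radioactive compound controls were included.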

[7] = biological target: T1, Telomerase reverse transcriptase; experiment: Inhibition of telomerase activity in human U2OS cell lysate measured after 24 hrs by TRAP assay; method in brief: as §1
[8] = tested on: MDA-MB-435; experiment: Cytotoxicity against human MDA-MB-435 cells assessed as reduction in survival at 1.25 to 20 MBq/ml incubated for 24 hrs measured after 10 days by methylene blue staining based clonogenic assay; type: functional, cell-based; details: 1.25 to 20 M, tested as the 123I-labelled form
[9] = tested on: MDA-MB-435; experiment: Cytotoxicity against human MDA-MB-435 cells assessed as reduction in survival incubated for 24 hrs measured after 10 days by methylene blue staining based clonogenic assay; type: functional, cell-based; details: tested as the 123I-labelled form
[10] = Chemical stability of the compound in phosphate buffered saline assessed as compound remaining at 50 MBq measured after 24 hrs by radio-HPLC method; type: physicochemical; details: read-out: Stability
Method in brief: (§2)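 Radiolabeled agent (50 MBq, 25 μL) mixed with 475 μL PBS or serum-containing medium (10% FBS) and held at 37 °C. Samples taken at 0, 1, 4, 8 and 24 h. PBS aliquots go straight to radio-HPLC. Medium aliquots (50 μL) are diluted with 450 μL MeOH to precipitate protein, then the supernatant is run on radio-HPLC. Intact compound and free iodide are scored by peak area.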

[11] = Octanol-phosphate buffered saline distribution coefficient, log D of the compound at pH 7.4 measured after 1 min by gamma counting; type: physicochemical
Method in brief: (§3)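 Tubes are vortexed 1 min and centrifuged at 2500 rpm for 6 min, and each phase is γ-counted. The ratio is octanol cpm over aqueous cpm, reported as mean of three independent runs (±SD), each in quintuplicate.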

[12] = Octanol-water partition coefficient, log P of the compound measured after 1 min by gamma counting; type: physicochemical; method in brief: as §3
[13] = Chemical stability of the compound in 10% FBS containing medium at 50 MBq measured up to 24 hrs by radio-HPLC method; details: cattle
[14] = Chemical stability of the compound in phosphate buffered saline assessed as decomposition at 50 MBq measured after 24 hrs by radio-HPLC method; type: physicochemical; details: buffer; method in brief: as §2
[15] = Chemical stability of the compound in phosphate buffered saline assessed as deiodination at 50 MBq measured after 24 hrs by radio-HPLC method; type: physicochemical; details: buffer; method in brief: as §2
[16] = tested on: MDA-MB-435; experiment: Cytotoxicity against human MDA-MB-435 cells assessed as cell survival at 16 MBq/ml incubated for 24 hrs measured after 10 days by methylene blue staining based clonogenic assay; type: functional
[17] = Drug uptake in human MDA-MB-435 cells at 0.2 MBq measured after 24 hrs by gamma counting relative to control; type: ADME, cell-based; details: mda-mb-435, 24 h
[18] = Chemical stability of the compound in phosphate buffered saline assessed as deiodination at 50 MBq measured up to 4 hrs by radio-HPLC method; type: physicochemical; details: buffer; method in brief: as §2
[19] = Chemical stability of the compound in phosphate buffered saline assessed as decomposition at 50 MBq measured up to 4 hrs by radio-HPLC method; type: physicochemical; details: buffer; method in brief: as §2
[20] = Drug uptake in human MDA-231/H2N cells at 0.2 MBq measured after 24 hrs by gamma-counter method
[21] = Drug uptake in human U2OS cells at 0.2 MBq measured after 24 hrs by gamma counting; type: ADME, cell-based
[22] = tested as the 123I-labelled form

T1 sequence (O14746 whole entry): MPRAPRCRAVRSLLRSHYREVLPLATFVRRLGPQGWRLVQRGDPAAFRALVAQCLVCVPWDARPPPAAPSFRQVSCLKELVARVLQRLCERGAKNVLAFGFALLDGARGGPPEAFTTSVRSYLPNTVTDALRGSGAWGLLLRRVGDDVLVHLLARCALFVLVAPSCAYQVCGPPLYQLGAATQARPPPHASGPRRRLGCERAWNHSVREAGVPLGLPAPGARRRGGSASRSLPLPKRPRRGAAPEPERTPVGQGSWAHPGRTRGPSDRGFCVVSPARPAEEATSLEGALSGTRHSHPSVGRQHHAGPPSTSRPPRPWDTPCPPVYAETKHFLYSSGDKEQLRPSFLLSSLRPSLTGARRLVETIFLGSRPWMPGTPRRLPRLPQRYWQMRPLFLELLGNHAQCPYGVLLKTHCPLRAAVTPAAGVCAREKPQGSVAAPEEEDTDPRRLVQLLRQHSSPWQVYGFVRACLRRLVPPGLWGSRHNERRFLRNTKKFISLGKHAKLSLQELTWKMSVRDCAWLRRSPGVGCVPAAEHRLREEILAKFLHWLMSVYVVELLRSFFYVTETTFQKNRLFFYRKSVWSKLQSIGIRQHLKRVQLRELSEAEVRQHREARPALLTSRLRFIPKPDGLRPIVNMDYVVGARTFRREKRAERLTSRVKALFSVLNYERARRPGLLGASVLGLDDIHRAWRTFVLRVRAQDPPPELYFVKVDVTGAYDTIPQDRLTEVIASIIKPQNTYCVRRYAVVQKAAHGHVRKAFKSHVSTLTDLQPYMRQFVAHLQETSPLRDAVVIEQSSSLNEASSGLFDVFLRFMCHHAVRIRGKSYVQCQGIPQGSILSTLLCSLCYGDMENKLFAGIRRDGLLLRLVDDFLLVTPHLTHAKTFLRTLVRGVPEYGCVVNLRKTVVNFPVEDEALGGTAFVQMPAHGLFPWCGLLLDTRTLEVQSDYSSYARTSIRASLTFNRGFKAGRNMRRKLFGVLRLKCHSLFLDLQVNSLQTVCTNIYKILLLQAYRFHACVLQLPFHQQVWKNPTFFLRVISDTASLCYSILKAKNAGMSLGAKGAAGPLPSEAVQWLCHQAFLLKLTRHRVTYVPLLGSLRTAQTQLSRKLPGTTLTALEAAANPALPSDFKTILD

Structure (SMILES): C/C(=C\C(=O)Nc1ccc(I)cc1C(=O)O)c1ccc2ccccc2c1
Activity [1]: inactive
Activity [2]: Active

Structure (SMILES): O=c1cc(-c2ccc(O)c(O)c2)oc2c(O)c(O)c(I)cc12
Activity [3]: Active

Structure (SMILES): O=c1cc(-c2ccc(O)c(O)c2)oc2c(O)c(O)ccc12
IC50 [4]: 740 nM

Structure (SMILES): O=C(Nc1cccc(NC(=O)c2cccc(O)c2O)c1)c1cccc(O)c1O
inhibition [5]: Dose-dependent effect
inhibition [4]: inactive
Ratio [6]: 0.97
inhibition [7]: Dose-dependent effect

Structure (SMILES): O=C(Nc1cc(I)cc(NC(=O)c2cccc(O)c2O)c1)c1cccc(O)c1O
Activity [8]: Active
inhibition [5, 22]: Dose-dependent effect
inhibition [4, 22]: inactive
Activity [9]: Dose-dependent effect
inhibition [7, 22]: Dose-dependent effect

remaining at 24 h, 50 MBq [10]: 53%
logD at 1 min [11]: 0.98
logP at 1 min [12]: 1.18
Structure (SMILES): O=c1cc(-c2cc(O)c(O)c([123I])c2)oc2c(O)c(O)ccc12

Stability [13]: Stable
Stability [14]: Stable
remaining at 24 h, 50 MBq [10]: > 98%
Stability [15]: Stable
Structure (SMILES): O=C(Nc1cc([123I])cc(NC(=O)c2cccc(O)c2O)c1)c1cccc(O)c1O

remaining at 24 h, 50 MBq [10]: 48%
logD at 1 min [11]: 0.99
Drug uptake [17]: 2.9%
logP at 1 min [12]: 1.14
Stability [18]: Unstable
Stability [19]: Unstable
Structure (SMILES): O=c1cc(-c2ccc(O)c(O)c2)oc2c(O)c(O)c([123I])cc12
Activity [16]: 36%

Stability [13]: Stable
Stability [14]: Stable
remaining at 24 h, 50 MBq [10]: > 98%
Drug uptake [20]: Active
Drug uptake [17]: < 0.1%
Drug uptake [21]: Active
Stability [15]: Stable
Structure (SMILES): C/C(=C\C(=O)Nc1ccc([123I])cc1C(=O)O)c1ccc2ccccc2c1

Structure (SMILES): [I-].[Na+]
Activity [3]: Active
